Inhibition data for six compounds are collected here from PubChem BioAssay AID504513 (The Scripps Research Institute Molecular Screening Center, 2011).

Activity calls are given as the source filed them.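 How the source made its calls: active means PAFAH2 inhibition at least 50% at 0.2 µM with under 50% on each related off-target enzyme; inactive means the rest, including PAFAH2 hits that also hit off-targets.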

Common to all, as to test: PAFAH2 inhibition and serine hydrolase selectivity, late-stage follow-up, cell lysate, fluorescence, gel-based ABPP, BW5147 T-cell proteome, powder samples (AID 504513);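 further: 0% = DMSO-only band intensity and 100% = blank gel background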
One experiment deals with ABHD11. Conditions: BW5147 mouse T-cell proteome, FP-Rh gel ABPP, stronger effect = higher value. The method in brief:
(§1)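 assay system = mouse BW5147 T-cell soluble lysate | amount = 1 mg/mL soluble protein | schedule = compound pretreatment 30 min, then 30 min probe labelling at 25 °C | measured by = in-gel fluorescence of probe-labelled bands, integrated optical density | evaluation = percent band labelling lost versus DMSO control | control set = DMSO-only sample as high, blank gel area as low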

The test system of a further experiment is APEH. The note with it: BW5147 mouse T-cell proteome, FP-Rh gel ABPP, stronger effect = higher value. The method in brief:
as §1

Another experiment concerns ESD. The note with it: BW5147 mouse T-cell proteome, FP-Rh gel ABPP, stronger effect = higher value. The method in brief:
as §1

Another experiment has as its system LYPLA1. Conditions: BW5147 mouse T-cell proteome, FP-Rh gel ABPP, stronger effect = higher value. The method in brief:
as §1

The target of experiment [1] is Platelet-activating factor acetylhydrolase 2, cytoplasmic (Mus musculus) (UniProt Q8VDG7). The note with it: FP-Rh gel ABPP, stronger effect = higher value. The method in brief:
as §1

Chain of Platelet-activating factor acetylhydrolase 2, cytoplasmic (Mus musculus) (Q8VDG7 whole entry, looked up): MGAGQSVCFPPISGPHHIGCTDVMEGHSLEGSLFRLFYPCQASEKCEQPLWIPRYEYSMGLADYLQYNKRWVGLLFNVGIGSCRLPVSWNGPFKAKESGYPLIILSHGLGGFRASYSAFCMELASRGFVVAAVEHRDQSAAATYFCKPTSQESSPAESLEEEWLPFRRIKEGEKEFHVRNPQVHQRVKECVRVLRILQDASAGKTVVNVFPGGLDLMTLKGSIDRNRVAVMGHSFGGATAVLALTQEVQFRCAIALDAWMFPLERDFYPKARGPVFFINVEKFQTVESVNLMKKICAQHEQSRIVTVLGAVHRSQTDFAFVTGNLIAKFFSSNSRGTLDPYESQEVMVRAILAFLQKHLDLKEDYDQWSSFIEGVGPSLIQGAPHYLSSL

Regarding `O=C(N1CCCC1)n1ncc(C(O)(c2ccccc2)c2ccccc2)n1`, the inhibition (usually the relative decrease from the control value, in per cent) with ABHD11 (at 1 µM) is 100%; with ABHD11 (inhibition, at 0.02 µM) it was 0%; in the experiment on ABHD11 (inhibition, at 0.2 µM), 100%; in the experiment on APEH (at 1 µM), 100%; with APEH (inhibition, at 0.02 µM), 0%; in the experiment on APEH (inhibition, at 0.2 µM) it was 100%. The inhibition was 0% (inactive) in the experiment with ESD (at 1 µM); 0% with ESD (inhibition, at 0.02 µM); 0% with ESD (inhibition, at 0.2 µM); 0% (inactive) in the experiment with LYPLA1 (at 1 µM); 0% in the experiment with LYPLA1 (inhibition, at 0.02 µM); 0% in the experiment on LYPLA1 (inhibition, at 0.2 µM). Besides, the inhibition in experiment [1] (PAFAH2, at 1 µM) is 100%; in experiment [1] (PAFAH2, inhibition, at 0.02 µM) it was 0%; in experiment [1] (PAFAH2, inhibition, at 0.2 µM), 100%.

Regarding `O=C(N1CCOCC1)n1ncc(-c2ccccc2)n1`, the inhibition is 100% in the experiment with ABHD11 (at 1 µM); 50% in the experiment on ABHD11 (inhibition, at 0.02 µM); 100% in the experiment with ABHD11 (inhibition, at 0.2 µM); 50% (inactive) with APEH (at 1 µM); 0% in the experiment with APEH (inhibition, at 0.02 µM); 25% with APEH (inhibition, at 0.2 µM). Further, the inhibition was 0% (inactive) with ESD (at 1 µM); 0% in the experiment on ESD (inhibition, at 0.02 µM); 0% with ESD (inhibition, at 0.2 µM); 0% (inactive) in the experiment on LYPLA1 (at 1 µM); 0% in the experiment with LYPLA1 (inhibition, at 0.02 µM); 0% in the experiment on LYPLA1 (inhibition, at 0.2 µM). The inhibition in experiment [1] (PAFAH2, at 1 µM) was 75%; in experiment [1] (PAFAH2, inhibition, at 0.02 µM), 25%; in experiment [1] (PAFAH2, inhibition, at 0.2 µM) it was 50%.

Consider `CCN(CC)C(=O)n1ccnn1`, for which the inhibition in the experiment with ABHD11 (at 1 µM) was 0% (inactive); in the experiment on ABHD11 (inhibition, at 0.02 µM), 0%; in the experiment on ABHD11 (inhibition, at 0.2 µM), 0%; in the experiment on APEH (at 1 µM), 0% (inactive); with APEH (inhibition, at 0.02 µM), 0%; in the experiment with APEH (inhibition, at 0.2 µM), 0%. In addition, the inhibition in the experiment with ESD (at 1 µM) was 0% (inactive); in the experiment on ESD (inhibition, at 0.02 µM) it was 0%; in the experiment with ESD (inhibition, at 0.2 µM) it was 0%; with LYPLA1 (at 1 µM), 0% (inactive); with LYPLA1 (inhibition, at 0.02 µM), 0%; with LYPLA1 (inhibition, at 0.2 µM), 0%. The inhibition was 0% (inactive) in experiment [1] (PAFAH2, at 1 µM); 0% in experiment [1] (PAFAH2, inhibition, at 0.02 µM); 0% in experiment [1] (PAFAH2, inhibition, at 0.2 µM).

For `COc1ccc2cc(-c3cnn(C(=O)N4CCCC4)n3)ccc2c1`, the inhibition in the experiment with ABHD11 (at 1 µM) was 0% (inactive); with ABHD11 (inhibition, at 0.02 µM), 0%; in the experiment on ABHD11 (inhibition, at 0.2 µM), 0%; with APEH (at 1 µM) it was 100% (inactive); with APEH (inhibition, at 0.02 µM) it was 0%; in the experiment with APEH (inhibition, at 0.2 µM), 25%. Also, the inhibition in the experiment on ESD (at 1 µM) is 0% (inactive); in the experiment on ESD (inhibition, at 0.02 µM) it was 0%; in the experiment with ESD (inhibition, at 0.2 µM) it was 0%; in the experiment on LYPLA1 (at 1 µM), 0% (inactive); in the experiment with LYPLA1 (inhibition, at 0.02 µM), 0%; in the experiment on LYPLA1 (inhibition, at 0.2 µM), 0%. The inhibition in experiment [1] (PAFAH2, at 1 µM) was 100%; in experiment [1] (PAFAH2, inhibition, at 0.02 µM), 0%; in experiment [1] (PAFAH2, inhibition, at 0.2 µM), 100%.

In the case of `C=CCN(CC=C)C(=O)n1ccnn1`, the inhibition in the experiment on ABHD11 (at 1 µM) was 100% (inactive); in the experiment with ABHD11 (inhibition, at 0.02 µM), 0%; with ABHD11 (inhibition, at 0.2 µM), 0%; with APEH (at 1 µM), 0% (inactive); in the experiment with APEH (inhibition, at 0.02 µM) it was 0%; with APEH (inhibition, at 0.2 µM) it was 0%. In addition, the inhibition in the experiment with ESD (at 1 µM) was 0% (inactive); in the experiment on ESD (inhibition, at 0.02 µM) it was 0%; in the experiment with ESD (inhibition, at 0.2 µM), 0%; in the experiment on LYPLA1 (at 1 µM), 0% (inactive); with LYPLA1 (inhibition, at 0.02 µM) it was 0%; in the experiment on LYPLA1 (inhibition, at 0.2 µM) it was 0%. Besides, the inhibition in experiment [1] (PAFAH2, at 1 µM) is 0% (inactive); in experiment [1] (PAFAH2, inhibition, at 0.02 µM), 0%; in experiment [1] (PAFAH2, inhibition, at 0.2 µM), 0%.

As to `O=C(N1CCCC1)n1ncc(-c2ccc(OC(F)(F)F)cc2)n1`, the inhibition in the experiment with ABHD11 (at 1 µM) is 50%; in the experiment on ABHD11 (inhibition, at 0.02 µM), 0%; in the experiment on ABHD11 (inhibition, at 0.2 µM), 50%; with APEH (at 1 µM), 100%; with APEH (inhibition, at 0.02 µM), 0%; in the experiment with APEH (inhibition, at 0.2 µM), 100%. The inhibition is 0% (inactive) with ESD (at 1 µM); 0% in the experiment on ESD (inhibition, at 0.02 µM); 0% with ESD (inhibition, at 0.2 µM); 0% (inactive) in the experiment with LYPLA1 (at 1 µM); 0% in the experiment with LYPLA1 (inhibition, at 0.02 µM); 0% in the experiment on LYPLA1 (inhibition, at 0.2 µM). Further, the inhibition in experiment [1] (PAFAH2, at 1 µM) was 100%; in experiment [1] (PAFAH2, inhibition, at 0.02 µM) it was 25%; in experiment [1] (PAFAH2, inhibition, at 0.2 µM) it was 100%.
